One data set concerns L929. The data set is described as follows: Cytotoxicity against mouse L929 cells assessed as reduction in cell viability up to 200 ug/ml after 5 days by MTT assay. In kind it is cell-based. The note with it: l929, 120 h. The method in brief: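 MTT viability assay in mouse fibroblasts, run on compounds active against TB, with 200 µg/mL as the highest test concentration.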
In general terms: Tetrazolium assays rely on reduction of a dye to a coloured formazan, in cell work by metabolically active cells.

Data set [1] deals with Mycobacterium tuberculosis. The data set is described as follows: Antitubercular activity against Mycobacterium tuberculosis H37Rv strain at 6.25 ug/ml by microplate alamar blue assay. Type of data set: functional. Background: Resazurin is reduced to fluorescent resorufin, in cell work by metabolically active cells.
For data set [2], the system named is Mycobacterium tuberculosis. The data set is described as follows: Antitubercular activity against Mycobacterium tuberculosis H37Rv strain by BACTEC 460 radiometric assay. In kind it is functional, organism-based.

By inhibition is commonly meant the relative decrease from the control value, in per cent. High values mean a strong effect, low ones a weak effect. Usually IC50 stands for the concentration that gives 50% inhibition. Low values mean inhibition by little substance, high ones a need for much substance. For orientation: MIC90 means the lowest concentration that inhibits either 90% of growth or 90% of the strains tested, depending on the study. A lower MIC90 goes with greater potency. As usually defined, the MIC99 is an inhibitory concentration at the 99% level, which refers to growth in some studies and to a panel of isolates in others. Lower therefore signals greater potency.

Values after ≈ are worked out from the molar mass of the structure shown.

For the compound `CC(=O)NNC(=O)c1cc(C23CC4CC(CC(C4)C2)C3)c2ccccc2n1`, in the data set with L929, the Activity result was “Non-toxic”. For the same compound, the inhibition at 6.25 µg/mL in data set [1] was 5%. Besides, in data set [2], the IC50 is 324 µM and the MIC90 is 6.25 µg/mL (≈ 17.2 µM).
Regarding `O=C(NNC(=O)c1cc(C23CC4CC(CC(C4)C2)C3)c2ccccc2n1)NC1CCCC1`, the Activity entry with L929 was “Non-toxic”. The inhibition at 6.25 µg/mL in data set [1] was found to be 84%. In data set [2], this compound gave an IC50 of 2.75 µM and an MIC90 of 6.25 µg/mL (≈ 14.4 µM).
The like results for `CCc1cccc(CC)c1NC(=O)NNC(=O)c1cc(C23CC4CC(CC(C4)C2)C3)c2ccccc2n1` were, in that order, “Non-toxic”, 27%, 33.9 µM and 6.25 µg/mL (≈ 12.6 µM).
The like results for `O=C(NNC(=O)c1cc(C23CC4CC(CC(C4)C2)C3)c2ccccc2n1)NC1CCCCCCCCCCC1` were, in that order, “Non-toxic”, 87%, 1.78 µM and 6.25 µg/mL (≈ 11.8 µM).
In the case of `CCCCOc1ccc(NC(=O)NNC(=O)c2cc(C34CC5CC(CC(C5)C3)C4)c3ccccc3n2)cc1`, the Activity result in the data set on L929 is on record as “Non-toxic”. The compound also showed an inhibition at 6.25 µg/mL in data set [1] of 61%. In data set [2], the midpoint of inhibition, the IC50, lay at 7.76 µM and the MIC90 was 6.25 µg/mL (≈ 12.2 µM).
For the compound `O=C(NNC(=O)c1cc(C23CC4CC(CC(C4)C2)C3)c2ccccc2n1)Nc1ccc(F)cc1`, the Activity result in the data set on L929 is given as “Non-toxic”. Moreover, the inhibition at 6.25 µg/mL in data set [1] was 68%. In data set [2], the 50% inhibitory concentration (IC50) is 6.46 µM and the MIC90 was found to be 6.25 µg/mL (≈ 13.6 µM).
The like results for `COc1ccc(NC(=O)NNC(=O)c2cc(C34CC5CC(CC(C5)C3)C4)c3ccccc3n2)cc1` were, in that order, “Non-toxic”, 78%, 3.72 µM and 6.25 µg/mL (≈ 13.3 µM).
The like results for `Cc1cc(C)c(NC(=O)NNC(=O)c2cc(C34CC5CC(CC(C5)C3)C4)c3ccccc3n2)c(C)c1` were, in that order, “Non-toxic”, 77%, 3.89 µM and 6.25 µg/mL (≈ 12.9 µM).
The matching figures for `O=C(NNC(=O)c1cc(C23CC4CC(CC(C4)C2)C3)c2ccccc2n1)Nc1cccc(F)c1`: “Non-toxic”, 78%, 3.8 µM and 6.25 µg/mL (≈ 13.6 µM).
Consider `O=C(NNC(=O)C12CC3CC(CC(C3)C1)C2)c1cc(C23CC4CC(CC(C4)C2)C3)c2ccccc2n1`, for which the Activity entry with L929 is given as “Non-toxic”. Besides, the inhibition at 6.25 µg/mL in data set [1] was 87%. In data set [2], this compound gave a concentration for half-maximal inhibition (IC50) of 1.95 µM and an MIC90 of 6.25 µg/mL (≈ 12.9 µM).
`O=C(NNC(=O)c1cc(C23CC4CC(CC(C4)C2)C3)c2ccccc2n1)c1ccc2ccccc2c1`: the Activity result with L929 is listed as “Non-toxic”. Moreover, the inhibition at 6.25 µg/mL in data set [1] came to 90%. Further, in data set [2], the IC50 is 4.68 µM and the MIC90 worked out at 6.25 µg/mL (≈ 13.1 µM).
Consider `O=C(NNC(=S)Nc1ccccc1)c1cc(C23CC4CC(CC(C4)C2)C3)c2ccccc2n1`, for which the Activity result in the data set on L929 is listed as “Non-toxic”. Besides, the inhibition at 6.25 µg/mL in data set [1] amounted to 12%. Also, in data set [2], the IC50 was 100 µM and the MIC90 was found to be 6.25 µg/mL (≈ 13.7 µM).
Turning to `O=C(NNC(=S)NC1CCCCC1)c1cc(C23CC4CC(CC(C4)C2)C3)c2ccccc2n1`, the Activity result with L929 is reported as “Non-toxic”. Also, the inhibition at 6.25 µg/mL in data set [1] was 0%. The MIC90 in data set [2] is 6.25 µg/mL (≈ 13.5 µM).
As for `O=C(NNC(=S)Nc1cccc2ccccc12)c1cc(C23CC4CC(CC(C4)C2)C3)c2ccccc2n1`, the Activity entry in the data set on L929 is listed as “Non-toxic”. In data set [1], this compound showed an inhibition at 6.25 µg/mL of 44%. In data set [2], this compound showed an IC50 of 15.8 µM and an MIC90 of 6.25 µg/mL (≈ 12.3 µM).
The matching figures for `O=C(NNC(=S)Nc1cccc(Cl)c1Cl)c1cc(C23CC4CC(CC(C4)C2)C3)c2ccccc2n1`: “Non-toxic”, 74%, 4.17 µM and 6.25 µg/mL (≈ 11.9 µM).
The matching figures for `COc1ccc(OC)c(NC(=S)NNC(=O)c2cc(C34CC5CC(CC(C5)C3)C4)c3ccccc3n2)c1`: “Non-toxic”, 81%, 2.82 µM and 6.25 µg/mL (≈ 12.1 µM).
The like results for `O=C(NNC(=S)Nc1cc(Cl)ccc1Cl)c1cc(C23CC4CC(CC(C4)C2)C3)c2ccccc2n1` were, in that order, “Non-toxic”, 43%, 15.8 µM and 6.25 µg/mL (≈ 11.9 µM).
For the compound `Cc1ccc(NC(=S)NNC(=O)c2cc(C34CC5CC(CC(C5)C3)C4)c3ccccc3n2)cc1`, in the data set with L929, the Activity entry is “Non-toxic”. Besides, the inhibition at 6.25 µg/mL in data set [1] was 23%. In data set [2], this compound showed an IC50 of 45.7 µM and an MIC90 of 6.25 µg/mL (≈ 13.3 µM).
The matching figures for `Cc1cccc(C)c1NC(=S)NNC(=O)c1cc(C23CC4CC(CC(C4)C2)C3)c2ccccc2n1`: “Non-toxic”, 51%, 12.3 µM and 6.25 µg/mL (≈ 12.9 µM).
The like results for `CCc1ccccc1NC(=S)NNC(=O)c1cc(C23CC4CC(CC(C4)C2)C3)c2ccccc2n1` were, in that order, “Non-toxic”, 89%, 1.58 µM and 6.25 µg/mL (≈ 12.9 µM).
The like results for `O=C(NNC(=S)Nc1ccc([N+](=O)[O-])cc1Cl)c1cc(C23CC4CC(CC(C4)C2)C3)c2ccccc2n1` were, in that order, “Non-toxic”, 96%, 0.49 µM and 6.25 µg/mL (≈ 11.7 µM).
In the case of `COc1ccc(C)cc1NC(=S)NNC(=O)c1cc(C23CC4CC(CC(C4)C2)C3)c2ccccc2n1`, the Activity entry in the data set with L929 is reported as “Non-toxic”. The compound also gave an inhibition at 6.25 µg/mL in data set [1] of 12%. For the same compound, in data set [2], the midpoint of inhibition, the IC50, lay at 91.2 µM and the MIC90 came to 6.25 µg/mL (≈ 12.5 µM).
Turning to `O=C(NNC(=S)Nc1ccc([N+](=O)[O-])cc1)c1cc(C23CC4CC(CC(C4)C2)C3)c2ccccc2n1`, in the data set on L929, the Activity result is listed as “Non-toxic”. Also, the inhibition at 6.25 µg/mL in data set [1] came to 94%. Moreover, in data set [2], the IC50 was 0.794 µM and the MIC90 amounted to 6.25 µg/mL (≈ 12.5 µM).
Regarding `CCNC(=S)NNC(=O)c1cc(C23CC4CC(CC(C4)C2)C3)c2ccccc2n1`, the Activity entry with L929 is recorded as “Non-toxic”. Also, the inhibition at 6.25 µg/mL in data set [1] turned out to be 72%. In data set [2], this compound gave an IC50 of 5.89 µM and an MIC90 of 6.25 µg/mL (≈ 15.3 µM).
The matching figures for `C=CCNC(=S)NNC(=O)c1cc(C23CC4CC(CC(C4)C2)C3)c2ccccc2n1`: “Non-toxic”, 77%, 4.07 µM and 6.25 µg/mL (≈ 14.9 µM).
The matching figures for `CC(C)(C)NC(=S)NNC(=O)c1cc(C23CC4CC(CC(C4)C2)C3)c2ccccc2n1`: “Non-toxic”, 90%, 1.58 µM and 6.25 µg/mL (≈ 14.3 µM).
The like results for `O=C(NNC(=S)NCCc1ccccc1)c1cc(C23CC4CC(CC(C4)C2)C3)c2ccccc2n1` were, in that order, “Non-toxic”, 47%, 14.5 µM and 6.25 µg/mL (≈ 12.9 µM).
As for `O=C(NNC(=S)Nc1ccccc1C(F)(F)F)c1cc(C23CC4CC(CC(C4)C2)C3)c2ccccc2n1`, the Activity entry in the data set on L929 is listed as “Non-toxic”. In data set [1], the inhibition at 6.25 µg/mL came to 79%. In data set [2], this compound showed an IC50 of 2.88 µM and an MIC90 of 6.25 µg/mL (≈ 11.9 µM).
The like results for `O=C(NNC(=S)Nc1ccc(OC(F)(F)F)cc1)c1cc(C23CC4CC(CC(C4)C2)C3)c2ccccc2n1` were, in that order, “Non-toxic”, 89%, 1.45 µM and 6.25 µg/mL (≈ 11.6 µM).
The like results for `COc1cc(NC(=S)NNC(=O)c2cc(C34CC5CC(CC(C5)C3)C4)c3ccccc3n2)cc(OC)c1OC` were, in that order, “Non-toxic”, 46%, 14.5 µM and 6.25 µg/mL (≈ 11.4 µM).
The like results for `CCCCCNC(=O)NNC(=O)c1cc(C23CC4CC(CC(C4)C2)C3)c2ccccc2n1` were, in that order, “Non-toxic”, 55%, 11.7 µM and 6.25 µg/mL (≈ 14.4 µM).
For the compound `O=C(NNC(=O)c1cc(C23CC4CC(CC(C4)C2)C3)c2ccccc2n1)NC12CC3CC(CC(C3)C1)C2`, in the data set with L929, the Activity entry is recorded as “Non-toxic”. In addition, the inhibition at 6.25 µg/mL in data set [1] came out at 34%. In data set [2], this compound gave a half-inhibitory concentration (IC50) of 24.5 µM and an MIC90 of 6.25 µg/mL (≈ 12.5 µM).
For `COc1cc(NC(=O)NNC(=O)c2cc(C34CC5CC(CC(C5)C3)C4)c3ccccc3n2)cc(OC)c1OC`, in the data set on L929, the Activity result is “Non-toxic”. For the same compound, the inhibition at 6.25 µg/mL in data set [1] worked out at 22%. Further, in data set [2], the IC50 was 41.7 µM and the MIC90 is 6.25 µg/mL (≈ 11.8 µM).
For the compound `CC(C)(C)c1ccc(NC(=O)NNC(=O)c2cc(C34CC5CC(CC(C5)C3)C4)c3ccccc3n2)cc1`, the Activity entry with L929 is reported as “Non-toxic”. 6.25 µg/mL produced 37% inhibition in data set [1]. Moreover, in data set [2], the IC50 is 22.4 µM and the MIC90 was found to be 6.25 µg/mL (≈ 12.6 µM).
The like results for `CCCCCCNC(=O)NNC(=O)c1cc(C23CC4CC(CC(C4)C2)C3)c2ccccc2n1` were, in that order, “Non-toxic”, 47%, 15.8 µM and 6.25 µg/mL (≈ 13.9 µM).
On to `CCCCCCCCCCCCCCCCNC(=O)NNC(=O)c1cc(C23CC4CC(CC(C4)C2)C3)c2ccccc2n1`, for which the Activity result in the data set on L929 was “Non-toxic”. Besides, testing at 6.25 µg/mL in data set [1] gave an inhibition of 16%. In data set [2], this compound showed a concentration for half-maximal inhibition (IC50) of 56.2 µM and an MIC90 of 6.25 µg/mL (≈ 10.6 µM).
In data set [2], `NNC(=O)c1ccncc1` [ISONIAZID] gave an MIC99 of 0.1 µg/mL (≈ 0.729 µM).
On to `CO[C@H]1/C=C/O[C@@]2(C)Oc3c(C)c(O)c4c(O)c(c(/C=N/N5CCN(C)CC5)c(O)c4c3C2=O)NC(=O)/C(C)=C\C=C\[C@H](C)[C@H](O)[C@@H](C)[C@@H](O)[C@@H](C)[C@H](OC(C)=O)[C@@H]1C` [RIFAMPIN], for which at 6.25 µg/mL the inhibition in data set [1] was 99%. The compound also gave an MIC99 in data set [2] of 0.2 µg/mL (≈ 0.243 µM).
